These results are taken from ChEMBL document CHEMBL3751731, “Ferulic acid-carbazole hybrid compounds: Combination of cholinesterase inhibition, antioxidant and neuroprotection as multifunctional anti-Alzheimer agents” (Bioorg Med Chem, 2016).

The target of series [1] is Acetylcholinesterase (Electrophorus electricus, UniProt O42275). In words: Inhibition of electric eel AChE using ATC as substrate preincubated for 5 mins followed by substrate addition measured after 2 mins by Ellman's assay.
The target of series [2] is Acetylcholinesterase (Homo sapiens, UniProt P22303). In words: Inhibition of human AChE using ATC as substrate preincubated for 5 mins followed by substrate addition measured after 2 mins by Ellman's assay. The procedure, abridged: (§1)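 Ellman's method with DTNB chromogen, acetylthiocholine (AChE) or butyrylthiocholine (BChE) iodide substrate, in potassium phosphate buffer pH 8.0 (KOH-adjusted). Compounds were diluted from ethanol stocks, with a top final concentration of 10^-4 M. At least five concentrations (normally 10^-4–10^-9 M) were run, each in triplicate, read at 412 nm at 25 °C. IC50 values are from inhibition curves, as means of at least three determinations.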
In general terms: In Ellman's method for cholinesterases, released thiocholine reacts with DTNB.

For series [3], the target named is Cholinesterase (Equus caballus, UniProt P81908). In words: Inhibition of equine BChE using BTC as substrate preincubated for 5 mins followed by substrate addition measured after 2 mins by Ellman's assay.
The target of series [4] is Cholinesterase (Homo sapiens, UniProt P06276). Kind of series: Inhibition of human BChE using BTC as substrate preincubated for 5 mins followed by substrate addition measured after 2 mins by Ellman's assay. The method, boiled down:
as §1

Series [5] is described as follows: Antioxidant activity assessed as DPPH radical scavenging activity at 100 uM after 4 hrs by UV spectrophotometric analysis. Format: physicochemical. The procedure, abridged: (§2)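 DPPH radical at 0.1 mM in ethanol. Test compounds were in ethanol at 1–100 µM (1, 2, 10, 50, 100). Mixture lines used an equimolar (1:1) blend with ferulic acid. Absorbance was read at 517 nm before addition (Abs0) and after 4 h once stable (Abst). Scavenging % = (1 − Abst/Abs0) × 100.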
Background: The DPPH test is a chemical assay of radical scavenging.

The nature of series [6]: Antioxidant activity assessed as DPPH radical scavenging activity at 50 uM after 4 hrs by UV spectrophotometric analysis. Format: physicochemical. The procedure, abridged: as §2
Series [7] is described as follows: Antioxidant activity assessed as DPPH radical scavenging activity at 10 uM after 4 hrs by UV spectrophotometric analysis. Format: physicochemical. The procedure, abridged:
as §2

Series [8] in a line: Antioxidant activity assessed as DPPH radical scavenging activity at 2 uM after 4 hrs by UV spectrophotometric analysis. Format: physicochemical. The procedure, abridged:
as §2

Series [9] can be described thus: Antioxidant activity assessed as DPPH radical scavenging activity at 1 uM after 4 hrs by UV spectrophotometric analysis. Format: physicochemical. The method, boiled down: as §2
Series [10] is described as follows: Antioxidant activity assessed as galvinoxyl radical scavenging activity at 100 uM after 19 hrs by UV spectrophotometric analysis. Format: physicochemical. The procedure, abridged: (§3)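 Galvinoxyl radical at 2 µM in ethanol, with compounds in ethanol at 1, 2, 10, 50 or 100 µM. Mixture lines used an equimolar (1:1) blend with ferulic acid. A428 was recorded before addition and after 19 h once stable. Percent radical scavenged = (1 − Abst/Abs0) × 100.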

Series [11] can be described thus: Antioxidant activity assessed as galvinoxyl radical scavenging activity at 50 uM after 19 hrs by UV spectrophotometric analysis. Format: physicochemical. The method, boiled down: as §3
A short description of series [12]: Antioxidant activity assessed as galvinoxyl radical scavenging activity at 10 uM after 19 hrs by UV spectrophotometric analysis. Format: physicochemical. The method, boiled down:
as §3

Series [13] is described as follows: Antioxidant activity assessed as galvinoxyl radical scavenging activity at 2 uM after 19 hrs by UV spectrophotometric analysis. Format: physicochemical. The method, boiled down: as §3
Series [14] in a line: Antioxidant activity assessed as galvinoxyl radical scavenging activity at 1 uM after 19 hrs by UV spectrophotometric analysis. Format: physicochemical. The method, boiled down:
as §3

Cholinesterase (Equus caballus, UniProt P81908), sequence (P81908 whole entry): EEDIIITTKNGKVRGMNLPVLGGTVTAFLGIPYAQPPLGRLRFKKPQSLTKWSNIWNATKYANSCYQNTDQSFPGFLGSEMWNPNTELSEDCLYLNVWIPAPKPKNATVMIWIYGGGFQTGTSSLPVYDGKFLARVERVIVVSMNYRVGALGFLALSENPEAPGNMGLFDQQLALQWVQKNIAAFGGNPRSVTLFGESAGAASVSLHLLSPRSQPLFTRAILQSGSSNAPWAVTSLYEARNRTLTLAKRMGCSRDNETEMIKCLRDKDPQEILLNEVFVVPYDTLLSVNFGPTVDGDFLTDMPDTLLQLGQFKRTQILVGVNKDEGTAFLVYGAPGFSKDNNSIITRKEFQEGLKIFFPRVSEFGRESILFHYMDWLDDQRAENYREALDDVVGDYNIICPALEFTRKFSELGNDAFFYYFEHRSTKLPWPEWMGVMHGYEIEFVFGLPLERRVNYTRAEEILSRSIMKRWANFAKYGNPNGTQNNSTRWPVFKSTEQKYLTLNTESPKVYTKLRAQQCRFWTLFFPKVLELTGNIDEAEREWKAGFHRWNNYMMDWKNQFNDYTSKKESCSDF
Acetylcholinesterase (Electrophorus electricus, UniProt O42275), sequence (O42275 whole entry): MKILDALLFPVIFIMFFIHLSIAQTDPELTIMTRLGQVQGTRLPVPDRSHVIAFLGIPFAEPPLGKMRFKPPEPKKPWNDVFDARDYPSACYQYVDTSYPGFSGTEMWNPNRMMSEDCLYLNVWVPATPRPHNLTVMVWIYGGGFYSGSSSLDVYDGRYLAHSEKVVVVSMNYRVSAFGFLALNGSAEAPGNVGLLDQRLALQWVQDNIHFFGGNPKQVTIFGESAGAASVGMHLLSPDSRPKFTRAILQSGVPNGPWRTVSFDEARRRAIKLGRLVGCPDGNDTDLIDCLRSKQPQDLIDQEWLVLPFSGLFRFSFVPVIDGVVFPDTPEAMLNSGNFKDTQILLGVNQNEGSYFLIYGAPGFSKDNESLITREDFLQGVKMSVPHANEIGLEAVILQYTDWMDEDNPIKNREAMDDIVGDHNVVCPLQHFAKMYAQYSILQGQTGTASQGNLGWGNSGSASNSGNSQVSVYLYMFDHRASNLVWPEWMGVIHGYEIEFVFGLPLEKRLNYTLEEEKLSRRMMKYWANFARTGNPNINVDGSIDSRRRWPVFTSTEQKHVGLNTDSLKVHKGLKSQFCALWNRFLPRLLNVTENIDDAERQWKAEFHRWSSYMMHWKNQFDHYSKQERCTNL
Acetylcholinesterase (Homo sapiens, UniProt P22303), sequence (P22303 whole entry): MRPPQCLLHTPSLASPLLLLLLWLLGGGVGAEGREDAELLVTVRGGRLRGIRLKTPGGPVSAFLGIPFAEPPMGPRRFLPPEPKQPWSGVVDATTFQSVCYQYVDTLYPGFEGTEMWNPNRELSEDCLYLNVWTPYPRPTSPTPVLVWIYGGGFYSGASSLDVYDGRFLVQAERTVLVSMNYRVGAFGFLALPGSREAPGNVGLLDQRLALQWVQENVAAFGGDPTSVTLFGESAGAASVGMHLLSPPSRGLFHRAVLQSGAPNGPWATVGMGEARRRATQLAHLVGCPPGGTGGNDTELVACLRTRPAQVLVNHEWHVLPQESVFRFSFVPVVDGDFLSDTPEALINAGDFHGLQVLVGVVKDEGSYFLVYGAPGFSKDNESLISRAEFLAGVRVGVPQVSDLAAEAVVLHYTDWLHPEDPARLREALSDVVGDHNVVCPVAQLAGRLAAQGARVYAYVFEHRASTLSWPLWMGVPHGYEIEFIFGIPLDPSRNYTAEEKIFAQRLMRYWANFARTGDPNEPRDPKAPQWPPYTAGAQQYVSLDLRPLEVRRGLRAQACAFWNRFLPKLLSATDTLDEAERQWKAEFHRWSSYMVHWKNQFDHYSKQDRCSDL
Cholinesterase (Homo sapiens, UniProt P06276), sequence (P06276 whole entry): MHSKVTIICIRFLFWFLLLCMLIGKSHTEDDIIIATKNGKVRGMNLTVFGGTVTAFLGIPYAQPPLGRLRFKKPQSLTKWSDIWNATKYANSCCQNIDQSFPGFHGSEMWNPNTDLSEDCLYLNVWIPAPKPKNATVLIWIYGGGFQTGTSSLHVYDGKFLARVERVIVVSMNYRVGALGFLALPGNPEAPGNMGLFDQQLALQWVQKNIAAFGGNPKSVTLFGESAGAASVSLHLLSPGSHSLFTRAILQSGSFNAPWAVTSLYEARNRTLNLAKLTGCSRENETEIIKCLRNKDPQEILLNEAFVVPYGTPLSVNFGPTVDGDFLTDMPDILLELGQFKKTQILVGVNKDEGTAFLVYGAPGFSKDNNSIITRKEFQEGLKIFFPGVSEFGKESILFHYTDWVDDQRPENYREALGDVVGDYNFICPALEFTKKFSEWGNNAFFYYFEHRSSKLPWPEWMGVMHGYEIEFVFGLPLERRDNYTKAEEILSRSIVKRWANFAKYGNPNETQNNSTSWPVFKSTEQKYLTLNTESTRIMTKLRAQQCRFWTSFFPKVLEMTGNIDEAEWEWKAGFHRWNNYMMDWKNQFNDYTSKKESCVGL

Broadly, the IC50 is the midpoint of a concentration-inhibition curve. On to `COc1ccc2c(c1)[nH]c1cccc(CN(Cc3ccccc3)C(=O)/C=C/c3ccc(O)c(OC)c3)c12`, for which the IC50 in series [1] is above 100 µM.
Consider `CC(C)NCc1cccc2[nH]c3ccccc3c12`, for which the IC50 in [1] was determined as 21.6 µM; in series [2] it was 18 µM; in series [3] it was 8.9 µM; in [4], 8.1 µM.
Regarding `COc1cc(/C=C/C(=O)N(Cc2cccc3[nH]c4ccccc4c23)C2CCCC2)ccc1O`, the IC50 in series [1] was above 100 µM; in series [3], 31.6 µM. Moreover, the Activity in [5] came to 90.3%; in [6], 85.7%; in [7] it was 66.6%; in series [8], 54.5%; in series [9], 25.9%; in series [10] it was 90.3%. Further, the Activity in [11] is given as 85.7%; in series [12], 66.6%; in series [13], 54.5%; in series [14], 25.9%.
`COc1ccc2c(c1)[nH]c1cccc(CN(C(=O)/C=C/c3ccc(O)c(OC)c3)C(C)C)c12`: the IC50 in series [1] was 58.2 µM; in [3], 13.9 µM. Further, the Activity was determined as 98% in series [5]; 72.9% in series [6]; 68.2% in [7]; 55% in [8]; 45.1% in series [9]; 87.2% in series [10]. Further, the Activity in series [11] is 51.7%; in [12], 23.4%; in series [13], 8%; in series [14], 1.1%.
Turning to `COc1cc(/C=C/C(=O)N(Cc2cccc3[nH]c4ccccc4c23)C(C)C)ccc1O`, the IC50 stood at 11.1 µM in series [1], 22 µM in [2], 12.7 µM in series [3] and 9 µM in series [4]. Moreover, the Activity is 90.9% in series [5]; 84.5% in series [6]; 68.9% in series [7]; 56.2% in [8]; 44.1% in [9]; 90.8% in series [10]. Also, the Activity in series [11] came to 87.5%; in series [12], 68%; in [13], 55.2%; in series [14] it was 24.1%.
As for `COc1cc(/C=C/C(=O)N(Cc2cccc3[nH]c4ccccc4c23)C2CCCCC2)ccc1O`, the 50% inhibitory concentration (IC50) in [1] was above 100 µM; in series [3], 22 µM. Moreover, the Activity in series [5] was 89.2%; in [6] it was 72%; in [7] it was 63.1%; in series [8] it was 52.4%; in [9], 30.3%; in series [10], 87.2%. For the same compound, the Activity is listed as 42% in series [11], 23.1% in [12], 12.4% in [13] and 3.3% in series [14].
Regarding `COc1ccc2c(c1)[nH]c1cccc(CN(C(=O)/C=C/c3ccc(O)c(OC)c3)C3CCCCC3)c12`, the IC50 in series [1] is above 100 µM; in series [3] it was 20.5 µM. Further, the Activity in series [5] was found to be 88.6%; in [6], 82%; in series [7] it was 50.9%; in [8], 47.9%; in series [9], 38.6%; in [10], 88.6%. For the same compound, the Activity in series [11] came out at 72%; in [12] it was 50.9%; in series [13] it was 40.9%; in series [14] it was 25.6%.
As to `COc1ccc2c(c1)[nH]c1cccc(CN(C(=O)/C=C/c3ccc(O)c(OC)c3)C3CCCC3)c12`, the results for the 50% inhibitory concentration (IC50) in series [1] and in series [3] were 88.2 µM and 25.9 µM, respectively. For the same compound, the Activity in series [5] came out at 90.4%; in [6], 86.8%; in [7] it was 67.4%; in series [8], 54%; in series [9], 34.8%; in series [10], 87.4%. In addition, the Activity in series [11] turned out to be 66.8%; in series [12], 37.4%; in series [13], 24%; in series [14] it was 14.8%.
Regarding `COc1cc(/C=C/C(=O)N(Cc2ccccc2)Cc2cccc3[nH]c4ccccc4c23)ccc1O`, the IC50 in [1] was above 100 µM.
In the case of `CCN(Cc1cccc2[nH]c3ccccc3c12)C(=O)/C=C/c1ccc(O)c(OC)c1`, the IC50 stood at 18 µM in series [1] and 13.8 µM in series [3]. In addition, the Activity in series [5] came out at 86.3%; in series [6] it was 82.8%; in series [7], 55%; in [8] it was 40.1%; in series [9] it was 24.7%; in [10], 86.3%. Further, the Activity in series [11] stood at 82.8%; in [12], 55%; in series [13], 40.1%; in series [14] it was 24.7%.
As to `CCN(Cc1cccc2[nH]c3cc(OC)ccc3c12)C(=O)/C=C/c1ccc(O)c(OC)c1`, the IC50 in series [1] worked out at 61.6 µM; in [3], 19.8 µM. Also, the Activity in series [5] is 94.9%; in series [6] it was 86.4%; in series [7] it was 71.3%; in [8], 59.2%; in series [9], 33.1%; in series [10], 91.9%. The Activity in series [11] came out at 78.2%; in series [12] it was 40.3%; in [13], 29.2%; in [14] it was 11.1%.
As to `COc1cc(/C=C/C(=O)O)ccc1O` [FERULATE], the Activity in series [5] is reported as 92.2%; in series [6], 72%; in series [7], 63.1%; in [8] it was 44.4%; in series [9] it was 30.3%; in series [10] it was 79%. Moreover, the Activity worked out at 52.2% in series [11], 33.7% in series [12], 15.8% in series [13] and 6.6% in series [14].
